# Measurements: publication PMC12376074 (Toxicology in vitro : an international journal published in …, 2019)
# Where two headings read alike, the source gives them in different places.
# Columns and labels:
# HepG2 cells [1] = assay: MTT cell viability assay; assay type: cell-based, human; conditions: read-out: IC50 on cell growth
# HepG2 cells [2] = assay: Caspase-3/7 activity measurement; assay type: cell-based, human; conditions: 0.1 IC50, 0.5 IC50 and IC50, 48 h
# cleaved caspase-3 = assay: Western blot of cleaved caspase-3 in HepG2 cells; assay type: cell-based, human; conditions: 48 h
# Bcl-2, Mcl-1, Bax = assay: Western blot of Bcl-2 family proteins in HepG2 cells; assay type: cell-based, human; conditions: 48 h
# [3] = system: phosphorylation of p38, JNK, and ERK1/2; assay: Western blot of MAPK phosphorylation in HepG2 cells; assay type: cell-based, human; conditions: 48 h
# [4] = MTT cell viability assay, CYP vector cells; assay type: cell-based; conditions: human, HepG2/CYP vector cells (empty-vector control), ADQ 1.56–50 μM
# [5] = MTT cell viability assay, CYP1A1 cells; assay type: cell-based; conditions: human, HepG2 cells overexpressing CYP1A1
# [6] = MTT cell viability assay, CYP1A2 cells; assay type: cell-based; conditions: human, HepG2 cells overexpressing CYP1A2
# [7] = MTT cell viability assay, CYP1B1 cells; assay type: cell-based; conditions: human, HepG2 cells overexpressing human CYP1B1
# [8] = MTT cell viability assay, CYP2C8 cells; assay type: cell-based; conditions: human, HepG2 cells overexpressing CYP2C8, IC50, CYP2C8 overexpressing cells, ADQ 1.56–50 μM
# [9] = MTT cell viability assay, CYP2C19 cells; assay type: cell-based; conditions: human, HepG2 cells overexpressing CYP2C19
# [10] = MTT cell viability assay, CYP3A4 cells; assay type: cell-based; conditions: human, HepG2 cells overexpressing CYP3A4, IC50, CYP3A4 overexpressing cells
# [11] = MTT cell viability assay, CYP3A5 cells; assay type: cell-based; conditions: human, HepG2 cells overexpressing CYP3A5
# HepG2 cells [12] = assay: LDH release assay; assay type: cell-based, human; conditions: 48 h, concentrations above the 0.5 IC50
# [13] = cited from earlier work
# [14] = system: HepG2 cells overexpressing CYP3A4; assay: Toxicity of CYP inhibitor to CYP3A4 cells; assay type: cell-based, human; conditions: 30 μM
# CYP3A4 = assay: Western blot of CYP3A4 expression; assay type: cell-based, human; conditions: 30 μM, CYP3A4 overexpressing cells, 48 h
# Outline: (§1)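 HepG2 cells overexpressing CYP2C8 or CYP3A4 were co-incubated 48 h with test compound, with or without 30 μM rifampicin or ketoconazole. RIPA lysates (protease inhibitors, 30 min on ice, 12,000g) were BCA-quantified, and 20–60 μg protein was run on 10% SDS-PAGE and blotted to PVDF. Blots were probed with goat polyclonal anti-CYP2C8 or mouse monoclonal anti-CYP3A4, detected by ECL, and quantified against β-actin.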
# [15] = system: HepG2 cells overexpressing CYP2C8; assay: Toxicity of CYP inhibitor to CYP2C8 cells; assay type: cell-based, human; conditions: 30 μM
# CYP2C8 = assay: Western blot of CYP2C8 expression; assay type: cell-based, human; conditions: 30 μM, CYP2C8 overexpressing cells, 48 h
# Outline: as §1
smiles,measurement,setting,value
"CCN(CC)Cc1cc(Nc2ccnc3cc(Cl)ccc23)ccc1O [ADQ, Amodiaquine]",IC50,"HepG2 cells [1]; Homo sapiens, HepG2, 48 h",17.4 µM
same,caspase-3/7 activity,HepG2 cells [2],increased the activity of caspase-3/7 in a concentration-dependent manner
same,expression level of cleaved caspase-3,cleaved caspase-3,increase
same,expression level of pro-apoptotic member Bax,"Bcl-2, Mcl-1, Bax",increased
same,expression levels of anti-apoptotic members Bcl-2 and Mcl-1,"Bcl-2, Mcl-1, Bax",decreased
same,"phosphorylation of p38, JNK, and ERK1/2",[3],no change
same,IC50 at 48 h,[4],17.1 µM
same,IC50 at 48 h,[5],26.4 µM
same,IC50 at 48 h,[6],18.7 µM
same,IC50 at 48 h,[7],25.7 µM
same,IC50 at 48 h,[8],11.7 µM
same,IC50 at 48 h,[9],17.3 µM
same,IC50 at 48 h,[10]; ADQ 1.56–50 μM,14 µM
same,IC50 at 48 h,"[10]; ADQ 3.13–50 μM, no CYP inhibitor",14.8 µM
same,IC50 at 48 h,[11],17.1 µM
"CCNCc1cc(Nc2ccnc3cc(Cl)ccc23)ccc1O [NADQ, N-desethylamodiaquine]",IC50,"HepG2 cells [1]; HepG2 cells, 1.56–50 μM, 48 h, MTT",15 µM
same,LDH release relative to vehicle control,HepG2 cells [12],> 4 fold
same,caspase-3/7 activity,HepG2 cells [2],increased the activity of caspase-3/7 in a concentration-dependent manner
same,expression level of cleaved caspase-3,cleaved caspase-3,increase
same,expression level of pro-apoptotic member Bax,"Bcl-2, Mcl-1, Bax",no change
same,expression levels of anti-apoptotic members Bcl-2 and Mcl-1,"Bcl-2, Mcl-1, Bax",no change
same,"phosphorylation of p38, JNK, and ERK1/2",[3],markedly increased
same,half-life (t1/2) of NADQ relative to ADQ (longer),"[13]; after oral administration of ADQ, ref Laurent et al., 1993, Scarsi et al., 2014",20- to 50 fold
same,Cmax of NADQ in vivo relative to ADQ (higher),"[13]; in vivo, ref Lai et al., 2009",> 20 fold
CC(=O)N1CCN(c2ccc(OCC3COC(Cn4ccnc4)(c4ccc(Cl)cc4Cl)O3)cc2)CC1 (stereo not shown) [ketoconazole],toxicity of the CYP inhibitor to cells,[14],not toxic
same,expression level of CYP3A4,CYP3A4,markedly reduced
CO[C@H]1/C=C/O[C@@]2(C)Oc3c(C)c(O)c4c(O)c(c(/C=N/N5CCN(C)CC5)c(O)c4c3C2=O)NC(=O)/C(C)=C\C=C\[C@H](C)[C@H](O)[C@@H](C)[C@@H](O)[C@@H](C)[C@H](OC(C)=O)[C@@H]1C [rifampicin],toxicity of the CYP inhibitor to cells,[15],not toxic
same,expression level of CYP2C8,CYP2C8,markedly reduced
